The results in this text go back to PubChem BioAssay.

Assay [1] in a line: inhibitors of TNFa-induced NFkB p65 translocation, primary screen, imaging, HUVEC, MLSMR starter and 10KST1 sets (AID 438;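 active means inhibition above 20% together with a positive visual image hit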;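 further: compound added about 3h40 before a 20 min TNFalpha stimulation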;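 on inhibition: signal is the nuclear over cytoplasmic p65 intensity ratio per well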). The settings on record: HUVEC TNFa-induced p65 nuclear translocation; cell count: measured here: nuclei count (cytotoxicity indicator), at 2.08 µM; inhibition: at 2 µM, stronger effect = higher value, 0% TNFa-plus-vehicle, 100% no-TNFa wells.
Assay [2] can be described thus: reduction of polyQ htt aggregates in cells – imaging, exon1htt(103Q)mCFP cells, high-content imaging, primary screen (AID 483;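 active means visual image review flags a hit and inhibition of aggregation exceeds 20%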;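 further: compound exposure lasted 3 days before fixation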;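 on nuclei count: percent of the per-plate median nuclei count of sample wells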). The settings on record: exon1htt(103Q)mCFP cell line, aggregate imaging, at 2 µM; inhibition of aggregation: stronger effect = higher value; nuclei count: measured here: cell count, toxicity.
Assay [3] can be described thus: endothelial E-selectin expression blockers – imaging, HUVEC, immunofluorescence, MLSMR starter and 10KST1 sets, primary screen (AID 487;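 active means visually confirmed hit in the image check and inhibition above 20%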;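 on inhibition: signal is fraction of cell area covered by stained E-selectin grains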;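 on nuclei count: 100% = median nuclei count of all wells on the same plate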). Conditions: HUVEC TNFalpha-induced E-selectin immunofluorescence imaging, at 2 µM; inhibition: stronger effect = higher value; nuclei count: measured here: cell number, toxicity.
Assay [4] addresses Voltage-gated potassium channel subunit beta-2 (Rattus norvegicus) (UniProt P62483). The experiment in a line: inhibitors of rat Kvbeta2 reductase activity – biochemical, NADPH fluorescence, primary screen (AID 622;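 active means fluorescence slope higher than the sample average by over 3 SD, cut at about -0.22 in these data, passing the limit was not always enough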;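 further: slope of raw intensity against log time taken from 70 to 1610 s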). Conditions: recombinant KvBeta, 4-cyanobenzaldehyde reduction, at 10 µM, stronger effect = higher value.
Assay [5] has the same target. The assay can be described thus: enhancers of rat Kvbeta2 NADPH turnover – biochemical, NADPH fluorescence, primary screen (AID 623;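 active means NADPH fluorescence slope more negative than the mean of all samples by about 3 SD, 99.7% confidence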;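 further: fluorescence intensity change per second fitted from 20 to 320 s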). The settings on record: Recombinant KvBeta, NADPH fluorescence decrease slope, 10 min; at 10 µM; stronger effect = lower value.
Assay [6] addresses Muscarinic acetylcholine receptor M4 (Homo sapiens) (UniProt P08173). The assay can be described thus: M4-linked GIRK flux change, two-sided – cell-based, HEK293 M4/GIRK, thallium flux, BTC-AM, M4 allosteric agonist project, primary screen (AID 625;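 active means fluorescence slope after compound addition differing from the mean of all tested samples at 99.7% confidence, mostly higher but some lower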;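 further: thallium influx through GIRK channels coupled to M4 in HEK293 cells with BTC-AM dye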). Conditions: at 10 µM, actives lie on both sides. In short, it runs like this: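 Assay system: HEK293 cells with M4 receptor and GIRK channels / Controls: carbachol and DMSO controls / Schedule: 1 h dye loading, 2 min kinetic read / Technique: kinetic fluorescence with BTC-AM dye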

The nature of assay [7]: blockers of RIG-like receptor reporter activation – cell-based, Sendai virus stimulus, luciferase, 10K MLSCN set, TLR/RLR signaling modifier project, primary screen (AID 602276).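 Further: firefly luciferase from ISG56 promoter only with Renilla not read in this screen; 0% = Sendai virus plus DMSO and 100% = medium plus DMSO without virus.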 The settings on record: HEK293 RL24 IRF3 luciferase reporter, at 10 µM, stronger effect = higher value.
Assay [8] can be described thus: TLR3 IRF3 reporter activation blockers – cell-based, poly I:C stimulus, luciferase, 10K MLSCN set, primary screen (AID 602277;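 active means inhibition of the reporter signal at or above 50%; inactive means inhibition below 50%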). Conditions: HEK293-TLR3 RL24 IRF3 luciferase reporter, at 10 µM, stronger effect = higher value.

Calls of active or inactive are those of the source.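 How the source made its calls, unless noted: active means inhibition at or above 50% at 10 µM; inactive means inhibition below 50%.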

Sequence of Muscarinic acetylcholine receptor M4 (Homo sapiens) (P08173 whole entry, looked up): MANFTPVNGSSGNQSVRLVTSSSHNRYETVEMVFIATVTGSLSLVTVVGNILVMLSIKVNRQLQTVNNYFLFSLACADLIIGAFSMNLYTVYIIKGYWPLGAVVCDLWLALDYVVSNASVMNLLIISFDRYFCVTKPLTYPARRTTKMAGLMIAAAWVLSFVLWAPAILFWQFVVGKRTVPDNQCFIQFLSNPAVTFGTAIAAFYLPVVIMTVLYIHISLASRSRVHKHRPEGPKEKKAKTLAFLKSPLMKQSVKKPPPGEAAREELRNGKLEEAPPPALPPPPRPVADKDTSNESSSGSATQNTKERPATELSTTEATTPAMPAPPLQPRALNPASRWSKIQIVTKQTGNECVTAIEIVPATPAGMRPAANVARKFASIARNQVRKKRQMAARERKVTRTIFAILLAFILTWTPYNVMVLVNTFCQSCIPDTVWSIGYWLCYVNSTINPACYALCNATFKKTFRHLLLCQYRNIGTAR
Sequence of Voltage-gated potassium channel subunit beta-2 (Rattus norvegicus) (P62483 whole entry, looked up): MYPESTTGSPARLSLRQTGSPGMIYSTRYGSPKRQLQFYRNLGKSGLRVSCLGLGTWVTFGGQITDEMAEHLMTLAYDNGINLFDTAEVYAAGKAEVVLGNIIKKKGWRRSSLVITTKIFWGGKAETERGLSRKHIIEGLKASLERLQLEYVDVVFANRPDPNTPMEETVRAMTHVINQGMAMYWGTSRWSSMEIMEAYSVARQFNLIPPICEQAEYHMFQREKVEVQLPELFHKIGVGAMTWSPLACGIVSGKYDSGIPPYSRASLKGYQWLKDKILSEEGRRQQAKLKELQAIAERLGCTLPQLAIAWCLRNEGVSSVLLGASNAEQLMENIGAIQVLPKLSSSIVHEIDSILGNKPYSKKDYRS

Take `Cn1c(=O)c2c(nc(NCCc3ccccc3)n2CC(=O)NCCc2ccccc2)n(C)c1=O`: the cell count in assay [1] came out at 339. In addition, the inhibition in assay [1] was 2.5% (inactive); in assay [3], -86.4% (inactive); in assay [7], 30.2% (inactive); in assay [8], 31.9% (inactive). Further, the inhibition of aggregation in assay [2] was 6.2% (inactive). The nuclei count in assay [2] came to 94.2%; in assay [3], 105%. Moreover, the fluorescence slope was -0.575 (inactive) in assay [4] and 0.00514 (inactive) in assay [6]. The NADPH fluorescence slope in assay [5] was 2.8e-06 (inactive).

`Cc1cccc2cc(CN(Cc3nnnn3C3CCCC3)C3CCCCC3)c(=O)[nH]c12`: the cell count in assay [1] is 349. Further, the inhibition in assay [1] was 5.8% (inactive); in assay [3] it was -44% (inactive); in assay [7], 7.22% (inactive); in assay [8], 21.3% (inactive). For the same compound, the inhibition of aggregation in assay [2] was -3.3% (inactive). Also, the nuclei count in assay [2] is 99.1%; in assay [3], 106%. Besides, the fluorescence slope in assay [4] was -0.466 (inactive); in assay [6], 0.00597 (inactive). For the same compound, the NADPH fluorescence slope in assay [5] was 4.8e-05 (inactive).

As for `Cc1ccc(Cn2nnc3c(=O)n(CC(=O)NCC4CCCO4)cnc32)cc1` (centres undefined), in assay [1], the cell count turned out to be 792. Also, the inhibition in assay [1] was -13.6% (inactive); in assay [3] it was -51.5% (inactive); in assay [7] it was 9.27% (inactive); in assay [8], 18.9% (inactive). Besides, the inhibition of aggregation in assay [2] is -20.8% (inactive). Also, the nuclei count in assay [2] worked out at 102%; in assay [3] it was 98.4%. Besides, the fluorescence slope was -0.459 (inactive) in assay [4] and 0.00672 (inactive) in assay [6]. For the same compound, in assay [5], the NADPH fluorescence slope was -4.1e-05 (inactive).

For the compound `O=C(O)CCC(=O)Nc1nc(-c2ccccc2)cs1`, in assay [1], the cell count turned out to be 546. For the same compound, the inhibition was -24.7% (inactive) in assay [1], 4.3% (inactive) in assay [3], 16.3% (inactive) in assay [7] and 23.8% (inactive) in assay [8]. In addition, the inhibition of aggregation in assay [2] is -8.2% (inactive). In addition, the nuclei count in assay [2] was 110%; in assay [3], 147%. For the same compound, the fluorescence slope in assay [4] is -0.449 (inactive); in assay [6], 0.00599 (inactive). The NADPH fluorescence slope in assay [5] is 0.00011 (inactive).

Consider `Cc1cc2oc(=O)cc(CN3CCN(Cc4ccc5c(c4)OCO5)CC3)c2cc1C`, for which the cell count in assay [1] was 362. Further, the inhibition in assay [1] is 6.8% (inactive); in assay [3], -0.8% (inactive); in assay [7] it was 5.83% (inactive); in assay [8], 27% (inactive). Moreover, in assay [2], the inhibition of aggregation is -15.1% (inactive). Also, the nuclei count in assay [2] came out at 99.2%; in assay [3], 108%. Also, the fluorescence slope in assay [4] is -0.536 (inactive); in assay [6], 0.00603 (inactive). The NADPH fluorescence slope in assay [5] was -4.3e-05 (inactive).

Take `CCSc1nc2c(c(=O)n1CC)SC(C)C2` (centres undefined): in assay [1], the cell count was 224. The inhibition in assay [1] was 2.8% (inactive); in assay [3], 8.4% (inactive); in assay [7], 7.34% (inactive); in assay [8], 18.7% (inactive). The inhibition of aggregation in assay [2] is 0.4% (inactive). For the same compound, the values for the nuclei count in assay [2] and in assay [3] were 92.4% and 95%, respectively. For the same compound, the fluorescence slope in assay [4] is -0.401 (inactive); in assay [6] it was 0.00651 (inactive). In addition, the NADPH fluorescence slope in assay [5] is -0.000126 (inactive).

In the case of `O=C(COC(=O)c1ccco1)NCc1cccs1`, the cell count in assay [1] came out at 516. Besides, the inhibition in assay [1] is -13% (inactive); in assay [3], 7.8% (inactive); in assay [7], 5.62% (inactive); in assay [8] it was 5.96% (inactive). Further, the inhibition of aggregation in assay [2] was -4.6% (inactive). For the same compound, the nuclei count in assay [2] worked out at 93.5%; in assay [3], 88.2%. The fluorescence slope in assay [4] was -0.534 (inactive); in assay [6] it was 0.0055 (inactive). Also, the NADPH fluorescence slope in assay [5] is -5.7e-05 (inactive).

With `CCCN(CCC)S(=O)(=O)c1ccc(C(=O)Nc2nnc(-c3cccc(OC)c3)o2)cc1`, the cell count in assay [1] was 345. Besides, the inhibition was 1.4% (inactive) in assay [1], 38.1% (inactive) in assay [3], 27.3% (inactive) in assay [7] and 23.2% (inactive) in assay [8]. Also, in assay [2], the inhibition of aggregation was 13.6% (inactive). Besides, the results for the nuclei count in assay [2] and in assay [3] were 92.5% and 107%, respectively. Also, the fluorescence slope was -0.5 (inactive) in assay [4] and 0.0064 (inactive) in assay [6]. The NADPH fluorescence slope in assay [5] is -0.000148 (inactive).

As for `Cn1cnnc1SCC(=O)Nc1ccccc1Sc1ccccc1`, the cell count in assay [1] was determined as 740. For the same compound, the inhibition was 4% (inactive) in assay [1], -36.2% (inactive) in assay [3], 13.5% (inactive) in assay [7] and 8.17% (inactive) in assay [8]. The inhibition of aggregation in assay [2] was -6.3% (inactive). Besides, the nuclei count in assay [2] came to 93.3%; in assay [3] it was 127%. Moreover, the figures for the fluorescence slope in assay [4] and in assay [6] were -0.215 (inactive) and 0.00628 (inactive), respectively. Besides, the NADPH fluorescence slope in assay [5] was -2.9e-05 (inactive).

Consider `CC(=O)C1=C(O)C(=O)N(Cc2ccco2)C1c1ccc2c(c1)OCO2` (centres undefined), for which the cell count in assay [1] was 403. For the same compound, the inhibition in assay [1] was 10.9% (inactive); in assay [3] it was 7.1% (inactive); in assay [7], 0.0775% (inactive); in assay [8] it was 11.9% (inactive). The inhibition of aggregation in assay [2] was 1.6% (inactive). Also, the nuclei count in assay [2] is 104%; in assay [3], 116%. The fluorescence slope in assay [4] is -0.513 (inactive); in assay [6], 0.00429 (inactive). Further, in assay [5], the NADPH fluorescence slope is -2.5e-05 (inactive).

`Cc1cc(C)c(NC(=O)C2CCCN2CCO)c(C)c1` (centres undefined): the cell count in assay [1] came to 553. Further, the inhibition in assay [1] was -0.3% (inactive); in assay [3], -4.2% (inactive); in assay [7] it was -8.07% (inactive); in assay [8], -8.13% (inactive). Moreover, the inhibition of aggregation in assay [2] is -3.4% (inactive). Moreover, the nuclei count stood at 92.5% in assay [2] and 84.4% in assay [3]. The fluorescence slope was -0.514 (inactive) in assay [4] and 0.00468 (inactive) in assay [6]. In assay [5], the NADPH fluorescence slope is -6.1e-05 (inactive).

Regarding `O=C(c1ccc(-c2cccc(C(F)(F)F)c2)o1)N1CCOCC1`, the cell count in assay [1] was determined as 482. Also, the inhibition in assay [1] was 4.3% (inactive); in assay [3], 10.8% (inactive); in assay [7], -39.9% (inactive); in assay [8] it was -93.2% (inactive). Further, the inhibition of aggregation in assay [2] is -17.9% (inactive). Also, the nuclei count in assay [2] was found to be 117%; in assay [3], 99.9%. The fluorescence slope in assay [4] is -0.544 (inactive); in assay [6] it was 0.00523 (inactive). In assay [5], the NADPH fluorescence slope is -3.4e-05 (inactive).

As to `CCCCNC(=O)Nc1ccnn1C1CCCCC1`, the cell count in assay [1] amounted to 909. Further, the inhibition in assay [1] is -7.5% (inactive); in assay [3], -34.1% (inactive); in assay [7], 17% (inactive); in assay [8] it was 18.1% (inactive). Further, the inhibition of aggregation in assay [2] is -8.6% (inactive). For the same compound, the nuclei count in assay [2] came out at 100%; in assay [3], 105%. For the same compound, the fluorescence slope is -0.56 (inactive) in assay [4] and 0.0186 (active) in assay [6]. In addition, the NADPH fluorescence slope in assay [5] is -1.6e-05 (inactive).

For the compound `Cc1nnc(SCC(=O)NC(C)(C)C)n1CCc1ccccc1`, in assay [1], the cell count was 677. Further, the inhibition in assay [1] is 2.8% (inactive); in assay [3], -20.1% (inactive); in assay [7] it was 11.7% (inactive); in assay [8], 8.89% (inactive). Also, in assay [2], the inhibition of aggregation was -3.9% (inactive). Besides, the nuclei count in assay [2] was found to be 109%; in assay [3] it was 135%. The figures for the fluorescence slope in assay [4] and in assay [6] were -0.512 (inactive) and 0.00442 (inactive), respectively. Moreover, the NADPH fluorescence slope in assay [5] was -4.5e-05 (inactive).
